The record followed here is ChEMBL document CHEMBL4699650, “SAR Investigation and Discovery of Water-Soluble 1-Methyl-1,4-dihydroindeno[1,2-c]pyrazoles as Potent Tubulin Polymerization Inhibitors” (J Med Chem, 2020).

In one series the test system is A549. In words: Antiproliferation activity against human A549 cells assessed as cell growth inhibition measured after 72 hrs by MTT assay. It counts as functional. The essentials:
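Cells grown in RPMI-1640 with 10% FBS at 37 °C, 5% CO2, seeded at 4−7 × 10³ cells/well and left to adhere overnight. Exposed to a range of concentrations for 72 h, then MTT (2.5 mg/mL stock) added for 4 h. Formazan dissolved in DMSO and absorbance read at 570 nm. GI50 taken as the concentration giving 50% growth inhibition, reported as mean ± SD of at least three independent experiments.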

The test system of series [1] is HepG2. The experiment in a line: Induction of cell cycle arrest in human HepG2 cells assessed as accumulation in G1 phase at 5 nM incubated for 24 hrs by propidium iodide staining based flow cytometry (reference value: 60.76%). It counts as functional. (A flow cytometer gives signals particle by particle.)
Series [2] deals with HepG2. The experiment in a line: Induction of cell cycle arrest in human HepG2 cells assessed as accumulation in S phase at 5 nM incubated for 24 hrs by propidium iodide staining based flow cytometry (reference value: 26.65%). It counts as functional.
For series [3], the system named is HepG2. In words: Induction of cell cycle arrest in human HepG2 cells assessed as accumulation in G2/M phase at 5 nM incubated for 24 hrs by propidium iodide staining based flow cytometry (reference value: 12.59%). The class given is functional.
For series [4], the system named is HepG2. In words: Induction of cell cycle arrest in human HepG2 cells assessed as accumulation in G1 phase at 10 nM incubated for 24 hrs by propidium iodide staining based flow cytometry (reference value: 60.76%). It counts as functional.
In series [5] the test system is HepG2. In words: Induction of cell cycle arrest in human HepG2 cells assessed as accumulation in G2/M phase at 10 nM incubated for 24 hrs by propidium iodide staining based flow cytometry (reference value: 12.59%). The class given is functional.
Series [6] has as its system HepG2. The experiment in a line: Induction of cell cycle arrest in human HepG2 cells assessed as accumulation in G1 phase at 20 nM incubated for 24 hrs by propidium iodide staining based flow cytometry (reference value: 60.76%). It counts as functional.
For series [7], the system named is HepG2. In words: Induction of cell cycle arrest in human HepG2 cells assessed as accumulation in S phase at 20 nM incubated for 24 hrs by propidium iodide staining based flow cytometry (reference value: 26.65%). It counts as functional.
For series [8], the system named is HepG2. The experiment in a line: Induction of cell cycle arrest in human HepG2 cells assessed as accumulation in G2/M phase incubated for 24 hrs by propidium iodide staining based flow cytometry. It counts as functional. To be noted: dose nM 5-20, time 24.0 hrs.
For series [9], the system named is HepG2. In words: Induction of apoptosis in human HepG2 cells assessed as early apoptotic cells at 5 nM incubated for 12 hrs by Annexin V-PE and 7-AAD staining based flow cytometry (reference value: 4.52%). The class given is functional. The essentials:
(§1)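 HepG2 cells seeded at 3 × 10⁵ cells/well, adhered overnight, exposed at 5, 10 or 20 nM for 12 or 24 h. Harvested into Annexin V binding buffer and stained with annexin V-PE and 7-AAD for 15 min at room temperature in the dark, then analysed by flow cytometry. Gates: live (−/−), early apoptotic (+/−), late apoptotic (+/+), necrotic (−/+).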

Series [10] relates to HepG2. In words: Induction of apoptosis in human HepG2 cells assessed as early apoptotic cells at 10 nM incubated for 12 hrs by Annexin V-PE and 7-AAD staining based flow cytometry (reference value: 4.52%). It counts as functional. The essentials: as §1
Series [11] has as its system HepG2. In words: Induction of apoptosis in human HepG2 cells assessed as necrotic cells at 20 nM incubated for 12 hrs by Annexin V-PE and 7-AAD staining based flow cytometry (reference value: 0.55 %). It counts as functional. A digest of the protocol: as §1
The test system of series [12] is HepG2. The experiment in a line: Induction of apoptosis in human HepG2 cells assessed as early apoptotic cells at 20 nM incubated for 12 hrs by Annexin V-PE and 7-AAD staining based flow cytometry (reference value: 4.52%). It counts as functional. A digest of the protocol: as §1
The test system of series [13] is HepG2. In words: Induction of apoptosis in human HepG2 cells assessed as necrotic cells at 5 nM incubated for 24 hrs by Annexin V-PE and 7-AAD staining based flow cytometry (reference value: 0.34 %). It counts as functional. A digest of the protocol:
as §1

Series [14] relates to HepG2. The experiment in a line: Induction of apoptosis in human HepG2 cells assessed as early apoptotic cells at 5 nM incubated for 24 hrs by Annexin V-PE and 7-AAD staining based flow cytometry (reference value: 4.16 %). It counts as functional. The essentials:
as §1

Series [15] deals with HepG2. The experiment in a line: Induction of apoptosis in human HepG2 cells assessed as live cells at 10 nM incubated for 24 hrs by Annexin V-PE and 7-AAD staining based flow cytometry (reference value: 93.2%). It counts as functional. The essentials: as §1
Series [16] concerns HepG2. The experiment in a line: Induction of apoptosis in human HepG2 cells assessed as necrotic cells at 20 nM incubated for 24 hrs by Annexin V-PE and 7-AAD staining based flow cytometry (reference value: 0.34 %). The class given is functional. A digest of the protocol: as §1
For series [17], the system named is HepG2. The experiment in a line: Induction of apoptosis in human HepG2 cells assessed as increase in Bax expression incubated for 24 hrs by Western blot analysis. It counts as functional, cell-based. The settings on record: dose nM 2.5-20, time 24.0 hrs. A digest of the protocol:
(§2)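 Lysates (20 μg protein) separated by 10% PAGE and blotted to PVDF. Probed for Bax, Bcl-2, cleaved caspase-3 and cleaved PARP, detected by ECL and quantified by densitometry.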
(A western blot detects proteins with antibodies after separation by electrophoresis.)

Series [18] concerns HepG2. The experiment in a line: Induction of apoptosis in human HepG2 cells assessed as PARP cleavage at 2.5 to 20 nM incubated for 24 hrs by western blot analysis. The class given is functional, cell-based. To be noted: dose nM 2.5-20, time 24.0 hrs. A digest of the protocol: as §2
Series [19] relates to HepG2. In words: Antitumor activity against human HepG2 cells xenografted in iv dosed Balb/c nude mouse assessed as tumor growth inhibition administered every 2 days for 21 days. The class given is functional, organism-based. To be noted: time 21.0 day. The essentials: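 Nude mice received 200 μL PBS containing HepG2 at 1 × 10⁷ cells/mL subcutaneously in the right armpit. Randomised at 90 mm³ tumour volume, five per group. Compound given iv as a 2.0 mg/mL solution in distilled water, 5 or 10 mg/kg every two days for 21 days, with a water vehicle group. Tumour volume (L × W²/2) and body weight recorded every 3 days. Inhibition = (1 − RTV treated/RTV vehicle) × 100%.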

The nature of series [20]: Toxicity in Balb/c nude mouse xenografted with human HepG2 cells assessed as adverse signs at 5 to 10 mg/kg, iv administered every 2 days for 21 days. It counts as organism-based. The settings on record: in vivo, 504 h, dose 5-10 mg/kg, time 21 day. Background: A xenograft is tissue or cells of one species grown in another, often human tumour cells in immunodeficient mice.

Series [21] can be described thus: Selectivity index, ratio of GI50 for cytotoxicity against human L02 cells to GI50 for antiproliferation activity against human HepG2 cells assessed as cell growth inhibition measured after 72 hrs by MTT assay. It counts as toxicity, cell-based. To be noted: L02 cells and HepG2 cells, read-out: RatioGI50. The essentials:
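MTT assay: cells seeded 4–7 × 10³/well, adhered overnight, exposed to a concentration series for 72 h. MTT (2.5 mg/mL stock) added for 4 h, crystals dissolved in DMSO, absorbance read at 570 nm. GI50 is mean ± SD of ≥3 independent experiments. Selectivity = GI50 on normal LO2 / GI50 on HepG2. Resistance fold = GI50 on resistant cells / GI50 on sensitive cells.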

The nature of series [22]: Resistance index, ratio of GI50 for antiproliferation activity against human A549/Taxol cells to GI50 for antiproliferation activity against human A549 cells assessed as cell growth inhibition measured after 72 hrs by MTT assay.

The source made the active and inactive calls. The rule behind the calls is not given here.

As usually defined, the GI50 is the concentration at which growth is held to half of that of the control. For the compound `CCOc1cccc(Nc2nn(C)c3c2Cc2cc(OCC)c(OCCCN)cc2-3)c1`, the GI50 with A549 worked out at 3.7 nM. Further, the Activity in the series on HepG2 [1] was found to be 49.56%; in the series on HepG2 [2], 30.66%; in the series on HepG2 [3], 19.78%; in the series with HepG2 [4], 17.07%; in the series on HepG2 [5], 56.07%; with HepG2 [6], 3.11%. Besides, the Activity is 8.43% in the series on HepG2 [7]; “Dose-dependent effect” with HepG2 [8]; 5.66% with HepG2 [9]; 9.58% in the series on HepG2 [10]; 1.36% in the series on HepG2 [11]; 14.5% in the series on HepG2 [12]. The Activity was 0.32% in the series on HepG2 [13]; 9.75% with HepG2 [14]; 75.5% with HepG2 [15]; 0.71% in the series with HepG2 [16]; “Dose-dependent effect” in the series on HepG2 [17]; “Dose-dependent effect” in the series on HepG2 [19]. In addition, the Activity result in [20] was “Non-Toxic”. In addition, the outcome in the series on HepG2 [18] was Active. The selectivity ratio at 72 h in series [21] turned out to be 118. Further, the RatioGI50 in series [22] turned out to be 4.
